Experimental data taken from ChEMBL document CHEMBL4028846, “Insights on the Interaction between Transthyretin and Aβ in Solution. A Saturation Transfer Difference (STD) NMR Analysis of the Role of Iododiflunisal” (J Med Chem, 2017).
Activity calls are given as the source filed them. The rule behind the calls is not given here.

How the values were obtained:
[1] = molecular target: T1, Transthyretin (Homo sapiens, UniProt P02766); experiment: Binding affinity to recombinant human transthyretin expressed in Escherichia coli BL21 by STD-NMR spectroscopic method
How it was run: (§1)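 Human recombinant WT TTR expressed in E. coli, purified by ion exchange then preparative gel electrophoresis. On-resonance at aliphatic region (δ −0.2 to 0.16 ppm), off-resonance δ 100 ppm. Saturation by 20 ms PC9 pulse train, 2 s total, 600 MHz.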

[2] = molecular target: T1, Transthyretin; experiment: Binding affinity to recombinant human transthyretin expressed in Escherichia coli BL21 at 1:50 protein to ligand molar ratio by STD-NMR spectroscopic method
How it was run: as §1, with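 “electrophoresis. Protein 20−50 μM in PBS pH 6.0, […] 1:20 to 1:50, 298−313 K, optimized per case.” for “electrophoresis.”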

[3] = molecular target: T1, Transthyretin; experiment: Binding affinity to recombinant human transthyretin expressed in Escherichia coli BL21 at 1:45 protein to ligand molar ratio in presence of EGCG by STD-NMR spectroscopic method
[4] = molecular target: T1, Transthyretin; experiment: Binding affinity to recombinant human transthyretin expressed in Escherichia coli BL21 at 1:45 protein to ligand molar ratio by STD-NMR spectroscopic method
How it was run: as §1, with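 “electrophoresis. Protein 20−50 μM in PBS pH 6.0, […] 1:20 to 1:50, 298−313 K, optimized per case.” for “electrophoresis.”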

[5] = molecular target: T1, Transthyretin; experiment: Binding affinity to recombinant human transthyretin expressed in Escherichia coli BL21 at 1:45 protein to ligand molar ratio in presence of IDIF by STD-NMR spectroscopic method
[6] = molecular target: T1, Transthyretin; experiment: Binding affinity to recombinant human transthyretin expressed in Escherichia coli BL21 at 1:20 to 1:50 […] molar ratio by STD-NMR spectroscopic method
How it was run: as §1, with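 “electrophoresis. Protein 20−50 μM in PBS pH 6.0, […] 1:20 to 1:50, 298−313 K, optimized per case.” for “electrophoresis.”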

[7] = molecular target: T1, Transthyretin; experiment: Binding affinity to recombinant human transthyretin expressed in Escherichia coli BL21 at 1:4 protein to ligand molar ratio in presence of EGCG by STD-NMR spectroscopic method

## O=C(O[C@@H]1Cc2c(O)cc(O)cc2O[C@@H]1c1cc(O)c(O)c(O)c1)c1cc(O)c(O)c(O)c1 [EPIGALOCATECHIN GALLATE]
[1]
  Kd: 400 nM
[2]
  Activity: Active

## CC(C)C[C@H](NC(=O)[C@H](CCCCN)NC(=O)[C@H](CCC(N)=O)NC(=O)[C@H](Cc1cnc[nH]1)NC(=O)[C@H](Cc1cnc[nH]1)NC(=O)[C@@H](N)C(C)C)C(=O)N[C@H](C(=O)N[C@@H](Cc1ccccc1)C(=O)N[C@@H](Cc1ccccc1)C(=O)N[C@@H](C)C(=O)N[C@@H](CCC(=O)O)C(=O)N[C@@H](CC(=O)O)C(=O)N[C@H](C(=O)NCC(=O)N[C@@H](CO)C(=O)N[C@@H](CC(N)=O)C(=O)N[C@@H](CCCCN)C(=O)O)C(C)C)C(C)C
[3]
  Activity: inactive
[4]
  Activity: Active
[5]
  Activity: Active

## C[C@H](NC(=O)[C@@H](N)CC(=O)O)C(=O)N[C@@H](CCC(=O)O)C(=O)N[C@@H](Cc1ccccc1)C(=O)N[C@@H](CCCNC(=N)N)C(=O)N[C@@H](Cc1cnc[nH]1)C(=O)N[C@@H](CC(=O)O)C(=O)N[C@@H](CO)C(=O)NCC(=O)N[C@@H](Cc1ccc(O)cc1)C(=O)N[C@@H](CCC(=O)O)C(=O)O
[6]
  Activity: inactive

## H-YEVHHQKLVFF-OH
[6]
  Activity: inactive

## CN(C)C[C@H](O)[C@@H](O)[C@H](O)[C@H](O)CO.O=C(O)c1cc(-c2ccc(F)cc2F)cc(I)c1O
[6]
  Activity: Active
[7]
  Activity: Active

## CN(C)C[C@H](O)[C@@H](O)[C@H](O)[C@H](O)CO.O=C(O)c1cc(-c2ccc(F)cc2F)ccc1O
[6]
  Activity: Active
